Some results are limits rather than exact numbers.

A short description of data set [1]: Cytotoxicity against human NCI-H1975 cells assessed as decrease in cell viability after 72 hrs by MTT assay. The format is functional, cell-based. Particulars: NCI-H1975, 72 h. In short, it runs like this: (§1)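 Cells kept in RPMI 1640 with 10% FBS at 37 °C, 5% CO2, passaged every 2-3 days; seeded at 5,000-7,000 cells/well and left 24 h. Compounds dissolved in 1% DMSO, diluted in fresh medium to 1, 4, 16 and 32 µM, added in sextuplicate; 72 h exposure. MTT added for 3-4 h, medium removed, DMSO added for 15 min at 37 °C, OD read at 540 nm.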

Data set [2] is described as follows: Cytotoxicity against human NCI-H460 cells assessed as decrease in cell viability after 72 hrs by MTT assay. The class given is functional, cell-based. To be noted: NCI-H460, 72 h. In short, it runs like this: as §1
Data set [3] is described as follows: Cytotoxicity against human HCC827 cells assessed as decrease in cell viability after 72 hrs by MTT assay. The class given is functional, cell-based. Particulars: HCC827, 72 h. The method in brief:
as §1

Data set [4] in a line: Cytotoxicity against human A549 cells assessed as decrease in cell viability after 72 hrs by MTT assay. The format is functional, cell-based. To be noted: A549, 72 h. In short, it runs like this:
as §1

Data set [5] in a line: Aqueous solubility of the compound. The format is physicochemical.
Data set [6] in a line: Cytotoxicity against human HOP92 cells assessed as cell growth at 10 uM after 48 hrs by SRB assay relative to control. The class given is functional. To be noted: HOP-92, 48 h, read-out: Activity.
The nature of data set [7]: Growth inhibition of human HOP62 cells after 48 hrs by SRB assay. The class given is functional. Particulars: HOP-62, 48 h; for CC50: read-out: LC50 (the source's name).
The nature of data set [8]: Cytotoxicity against human NCI-H23 cells assessed as cell growth at 10 uM after 48 hrs by SRB assay relative to control. The format is functional. To be noted: NCI-H23, 48 h, read-out: Activity.
Data set [9] can be described thus: Growth inhibition of human NCI-H522 cells after 48 hrs by SRB assay. The class given is functional. Particulars: NCI-H522, 48 h; for CC50: read-out: LC50 (the source's name).
Data set [10] is described as follows: Cytotoxicity against human A549 cells assessed as cell growth at 10 uM after 48 hrs by SRB assay relative to control. The format is functional. Particulars: A549, 48 h, read-out: Activity.
The nature of data set [11]: Growth inhibition of human NCI-H226 cells after 48 hrs by SRB assay. The class given is functional. To be noted: NCI-H226, 48 h.
Data set [12] can be described thus: Growth inhibition of human A549 cells after 48 hrs by SRB assay. The class given is functional. Particulars: A549, 48 h.
Data set [13] can be described thus: Growth inhibition of human NCI-H460 cells after 48 hrs by SRB assay. The format is functional. Particulars: NCI-H460, 48 h.
Data set [14] in a line: Growth inhibition of human NCI-H23 cells after 48 hrs by SRB assay. The format is functional. To be noted: NCI-H23, 48 h.
Data set [15] can be described thus: Cytotoxicity against human NCI-H460 cells assessed as cell growth at 10 uM after 48 hrs by SRB assay relative to control. To be noted: NCI-H460, 48 h, read-out: Activity. The format is functional.
Data set [16] in a line: Cytotoxicity against human NCI-H226 cells assessed as cell growth at 10 uM after 48 hrs by SRB assay relative to control. The format is functional. Particulars: NCI-H226, 48 h, read-out: Activity.
A short description of data set [17]: Growth inhibition of human NCI-H322M cells after 48 hrs by SRB assay. The class given is functional. Particulars: for CC50: read-out: LC50 (the source's name).
The nature of data set [18]: Growth inhibition of human EKVX cells after 48 hrs by SRB assay. The format is functional.
Data set [19] in a line: Cytotoxicity against human EKVX cells assessed as cell growth at 10 uM after 48 hrs by SRB assay relative to control. The format is functional. Particulars: read-out: Activity.
Data set [20] in a line: Growth inhibition of human HOP92 cells after 48 hrs by SRB assay. The format is functional. To be noted: HOP-92, 48 h.
Data set [21] can be described thus: Cytotoxicity against human HOP62 cells assessed as cell growth at 10 uM after 48 hrs by SRB assay relative to control. The class given is functional. To be noted: HOP-62, 48 h, read-out: Activity.
Data set [22] is described as follows: Cytotoxicity against human NCI-H322M cells assessed as cell growth at 10 uM after 48 hrs by SRB assay relative to control. Particulars: read-out: Activity. The format is functional.

For the molecule `Cl.O=C(O)c1ccc2c(c1)n(Cc1ccc3ccccc3c1)c[n+]2Cc1ccc2ccccc2c1.[Br-]`, the IC50 in [1] is 23 µM; in data set [2], 16 µM; in data set [3] it was > 30 µM; in data set [4] it was 12 µM. In addition, the solubility in [5] is < 500 µg/mL.

Regarding `O=C(O)CCc1n(Cc2ccc3ccccc3c2)c2ccccc2[n+]1Cc1ccc2ccccc2c1.[Cl-]`, the half-inhibitory concentration (IC50) in [1], in data set [2], in [3] and in data set [4] was > 30 µM in each case. The solubility in [5] was < 500 µg/mL.

With `O=C(O)c1cc2c(cc1C(=O)O)[n+](Cc1ccc3ccccc3c1)cn2Cc1ccc2ccccc2c1.[Cl-]`, the half-maximal inhibitory concentration (IC50) in data set [1], in data set [2], in [3] and in [4] was > 30 µM in each case. The solubility in data set [5] is < 500 µg/mL.

Consider `Cc1n(Cc2ccc3ccccc3c2)c2ccccc2[n+]1Cc1ccc2ccccc2c1.[Br-]`, for which the 50% inhibitory concentration (IC50) in [1] was determined as 2 µM; in data set [2], 3 µM; in data set [3] it was 4 µM; in [4], 4 µM. Also, the growth at 10 µM in [6] was -68.2%; in data set [8], -29.5%; in [10], 8.96%; in data set [15] it was -73.9%; in data set [16] it was -9.12%; in data set [19], 9.57%. Also, the values for the growth at 10 µM in data set [21] and in data set [22] were -62% and 9.37%, respectively. Moreover, the GI50 turned out to be 1.69 µM in [7]; 0.036 µM in data set [9]; 1.44 µM in data set [11]; 1.76 µM in data set [12]; 1.47 µM in data set [13]; 1.56 µM in data set [17]. Besides, the concentration for 50% growth inhibition (GI50) in data set [18] worked out at 1.78 µM; in data set [20], 0.0317 µM. Also, the TGI in data set [7] was 3.24 µM; in data set [9], 2.27 µM; in [11] it was 3.2 µM; in [12], 3.4 µM; in [13], 3.02 µM; in [14], 2.76 µM. In addition, the concentration for total growth inhibition (TGI) in data set [17] came out at 3 µM; in [18], 4.08 µM; in data set [20], 2.06 µM. For the same molecule, the results for the LC50 in [12] and in data set [20] were 6.55 µM and 5.03 µM, respectively. Further, the CC50 in data set [17] was 5.78 µM. Also, the solubility in data set [5] is < 500 µg/mL.

On to `COc1ccc2c(c1)n(Cc1ccc3ccccc3c1)c[n+]2Cc1ccc2ccccc2c1.[Br-]`, for which the half-inhibitory concentration (IC50) in [1] turned out to be 2 µM; in data set [2], 4 µM; in [3], 4 µM; in data set [4] it was 6 µM. Further, the solubility in [5] was < 500 µg/mL.

`[Cl-].c1ccc2nc(Cn3c[n+](Cc4ccc5ccccc5n4)c4ccccc43)ccc2c1`: the half-inhibitory concentration (IC50) in [1] stood at 3 µM; in data set [2], 4 µM; in data set [3] it was 6 µM; in [4], 10 µM. Moreover, the growth at 10 µM in data set [6] was -8.16%; in data set [8], 32%; in [10] it was 54%; in data set [15], 32.4%; in data set [16], 37.1%; in data set [19], 74.7%. Also, the growth at 10 µM was 53.8% in [21] and 78.1% in data set [22]. In addition, the GI50 in [7] turned out to be 2.97 µM; in data set [9], 1.56 µM; in data set [11], 4.13 µM; in data set [12], 11.6 µM; in [13], 2.8 µM; in data set [14], 1.47 µM. Further, the GI50 in data set [17] is 3.68 µM; in data set [18], 5.7 µM; in data set [20], 0.93 µM. The TGI stood at 13.7 µM in [7]; 9.72 µM in data set [9]; 20.4 µM in data set [11]; 25.9 µM in data set [12]; 12.3 µM in data set [13]; 10.3 µM in data set [14]. The TGI in [17] came out at 17.1 µM; in data set [18] it was 23.7 µM; in [20], 4.3 µM. Also, the values for the CC50 in data set [7], in data set [9] and in data set [17] were 41 µM, 44.7 µM and 43.5 µM, respectively. Besides, the median lethal concentration (LC50) came to 78.2 µM in [11]; 58 µM in data set [12]; 41.8 µM in [13]; 49.4 µM in data set [14]; 72.1 µM in [18]; 25 µM in [20]. Moreover, the solubility in data set [5] worked out at 2400 µg/mL.

For the molecule `OCCCc1n(Cc2ccc3ccccc3c2)c2ccccc2[n+]1Cc1ccc2ccccc2c1.[Br-]`, the IC50 in data set [1] came out at 4 µM; in [2] it was 4 µM; in [3] it was 6 µM; in [4], 10 µM. In addition, the growth at 10 µM is -24.3% in [6]; 19% in [8]; 68.4% in data set [10]; 18.4% in data set [15]; 48.5% in data set [16]; 47.6% in data set [19]. The growth at 10 µM was found to be 37.5% in data set [21] and 49.9% in [22]. Further, the GI50 was determined as 2.32 µM in data set [7]; 1.05 µM in data set [9]; 2.23 µM in [11]; 6.97 µM in data set [12]; 2.43 µM in [13]; 1.65 µM in [14]. Also, the values for the GI50 in data set [17], in data set [18] and in data set [20] were 2.15 µM, 3.68 µM and 0.566 µM, respectively. Also, the TGI is 11.6 µM in [7]; 3.95 µM in [9]; 10.5 µM in [11]; 31.4 µM in data set [12]; 9.57 µM in data set [13]; 8.17 µM in [14]. The total growth inhibition concentration (TGI) is 9.1 µM in [17], 19.4 µM in data set [18] and 3.1 µM in data set [20]. Besides, the figures for the CC50 in data set [7], in data set [9] and in data set [17] were 82.7 µM, 84.4 µM and 31.7 µM, respectively. Further, the median lethal concentration (LC50) in data set [11] was 99.6 µM; in data set [12], > 100 µM; in data set [13], 80.3 µM; in data set [14], 56.8 µM; in [18], 70.6 µM; in [20], 69.1 µM. In [5], the solubility is < 500 µg/mL.

Take `O=C(OCc1ccc2ccccc2c1)c1ccc2c(c1)n(Cc1ccc3ccccc3c1)c[n+]2Cc1ccc2ccccc2c1.[Br-]`: the IC50 stood at 4 µM in data set [1], 4 µM in [2], 7 µM in data set [3] and 7 µM in data set [4]. For the same molecule, in data set [5], the solubility was < 500 µg/mL.

Turning to `OCCCc1n(Cc2ccc3ccccc3n2)c2ccccc2[n+]1Cc1ccc2ccccc2c1.[Br-]`, the IC50 in [1] turned out to be 3 µM; in data set [2], 4 µM; in data set [3] it was 11 µM; in data set [4], 12 µM. Also, the solubility in data set [5] was < 500 µg/mL.

Consider `COC(=O)Cc1n(Cc2ccc3ccccc3c2)c2ccccc2[n+]1Cc1ccc2ccccc2c1.[Br-]`, for which the IC50 is 6 µM in data set [1], 7 µM in data set [2], 8 µM in [3] and 8 µM in data set [4]. Besides, the solubility in data set [5] is < 500 µg/mL.

On to `COCCOCCOCc1n(Cc2ccc3ccccc3c2)c2cc(C)c(C)cc2[n+]1Cc1ccc2ccccc2c1.[Br-]`, for which the IC50 in data set [1] was < 1 µM; in data set [2], < 1 µM; in [3] it was 2 µM; in [4] it was 2 µM. The solubility in data set [5] is 1000 µg/mL.

The values are drawn from ChEMBL document CHEMBL3868630, “Synthesis, anti-proliferative activity, SAR study, and preliminary in vivo toxicity study of substituted N,N'-bis(arylmethyl)benzimidazolium salts against a panel of non-small cell lung cancer cell lines” (Bioorg Med Chem, 2017).
